Laboratory results reported in ChEMBL document CHEMBL1142153, “Pharmacokinetics and disposition of CS-023 (RO4908463), a novel parenteral carbapenem, in animals” (Antimicrob Agents Chemother, 2007).

Legend:
Rattus norvegicus [1] = experiment: Fecal excretion in rat assessed as radioactivity at 10 mg/kg, iv after 24 h; format: ADME, organism-based; set-up: dose 10 mg/kg, route intravenous; settings: in vivo
In short: (§1)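 Rats were dosed i.v. via the tail vein with [14C]CS-023 at 10 mg/kg (4.58 MBq/kg) in saline, then kept in individual metabolic cages for separate urine and feces collection over 7 days. Samples up to 24 h were collected at around 4°C into 0.5 M MOPS pH 6.0, and feces were homogenized. Radioactivity was measured by liquid scintillation counting. Parent drug and metabolite were apportioned by silica TLC (3% NaCl:acetonitrile 2:1) with imaging-plate analysis. n=4.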

Rattus norvegicus [2] = experiment: Urinary excretion in rat assessed as radioactivity at 10 mg/kg, iv after 24 h; format: ADME, organism-based, Urine; set-up: dose 10 mg/kg, route intravenous; settings: in vivo; in short: as §1

Activity (Rattus norvegicus [1]): 1.3%
Activity (Rattus norvegicus [2]): 31.4%
Structure (SMILES): C[C@@H]1[C@H]([C@H](C(=O)O)[C@@H](C)O)N=C(C(=O)O)[C@H]1S[C@H]1C[C@@H](C(=O)N2CC[C@H](NC(=O)CNC(=N)N)C2)N(C)C1
